RAD54 inh – blocks human RAD54 Holliday junction branch migration | inhibition, % at 10.4 µM | FAM/BHQ fluorescence | 360,000 compounds, 0.14% hits;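 active = mean normalized replicate activity at least 40 and at least half of replicates scoring 40 or more; inconclusive = only one of the two criteria met; inactive = mean below 40 and under half of replicates reaching 40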;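 also: 0% = median of neutral control wells and 100% = median of positive control wells; inhibitors cause a drop in the FAM fluorescence signal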
Target sequence (Q92698 whole entry, looked up): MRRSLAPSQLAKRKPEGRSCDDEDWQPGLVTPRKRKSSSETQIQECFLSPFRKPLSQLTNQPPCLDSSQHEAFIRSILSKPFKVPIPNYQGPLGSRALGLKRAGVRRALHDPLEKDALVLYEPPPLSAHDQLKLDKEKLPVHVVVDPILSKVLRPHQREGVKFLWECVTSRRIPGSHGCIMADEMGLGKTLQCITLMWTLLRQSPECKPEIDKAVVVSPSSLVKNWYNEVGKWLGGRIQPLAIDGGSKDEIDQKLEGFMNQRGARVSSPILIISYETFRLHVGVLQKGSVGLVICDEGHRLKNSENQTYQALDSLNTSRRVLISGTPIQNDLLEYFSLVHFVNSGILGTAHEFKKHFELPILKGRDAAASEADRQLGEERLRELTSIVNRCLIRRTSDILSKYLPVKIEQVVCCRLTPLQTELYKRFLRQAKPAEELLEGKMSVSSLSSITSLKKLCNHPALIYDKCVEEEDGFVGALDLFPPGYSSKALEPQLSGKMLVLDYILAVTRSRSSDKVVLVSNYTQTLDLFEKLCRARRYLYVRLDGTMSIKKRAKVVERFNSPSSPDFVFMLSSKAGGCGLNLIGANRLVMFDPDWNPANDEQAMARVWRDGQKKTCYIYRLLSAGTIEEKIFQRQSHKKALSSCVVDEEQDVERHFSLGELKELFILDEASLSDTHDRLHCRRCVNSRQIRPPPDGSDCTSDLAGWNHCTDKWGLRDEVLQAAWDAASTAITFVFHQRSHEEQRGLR
GSIS activator – primary screen for activators of insulin secretion dependent on glucose, INS-1E cells, GLuc reporter luminescence; INS-1E GLuc reporter insulin secretion, 2-3 h; activation, % at 16.6 µM; 370,000 compounds, 0.61% hits; AID 743287;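 active = lowest replicate activation of at least 40%, so every replicate reaches that level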;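 also: 0% = median of neutral control wells and 100% = median of IBMX positive control wells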
AF4-AF9 inh – blocks AF4 peptide binding to human AF9 | AID 651704 | inhibition, % at 10 µM | P42568 | 350,000 compounds, 0.47% hits | AlphaScreen, biotin-AF4 peptide binding to FLAG-AF9;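 active = every replicate reaching a set inhibition limit, whatever the replicate mean, cut at about 25% in these data; inconclusive = mean inhibition reaches that limit but some replicates miss it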;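 also: 0% = plate neutral control median and 100% = total signal loss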
rRNA inh HTS – selective bacterial rRNA inhibition in E. coli; E. coli WT GFP vs humanized-ribosome RFP mutants, fluorescence, 24 h; hits give low values; DMSO median 0, no signal -100; GFP signal change (wild-type ribosome), % (no concentration beside the values); 350,000 compounds, 1.6% hits;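 active = significant combined selectivity score with lowered wild-type GFP, culture density cut under 30%, mutant RFP and density less affected; inactive = any of these conditions unmet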
E-selectin induc – E-selectin induction on HUVECs; P16581; HUVEC E-selectin immunofluorescence imaging; normalized: neutral wells 0, TNF-alpha wells 100; activation, % at 7.58 µM; 260,000 compounds, 0.37% hits; AID 686992;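 active = mean E-selectin-positive cell signal at least 10% of the positive control, reached in at least 60% of replicates, without over 20% cell loss; inconclusive = no rule given, readout overlaps actives, possibly toxicity-flagged; inactive = the rest, including those meeting only one limit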
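assay system = HUVEC, human umbilical vein endothelial cells | input = 3,000 HUVEC seeded per well | medium = EGM-2 growth medium on 0.1% gelatin-coated wells | dosing = one compound dose added by pin transfer | signal = immunofluorescence imaging | read-out basis = % PE-positive cells | control set = TNF-alpha, DMSO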
RAD52 inh – RAD52 (human) annealing inhibition; 360,000 compounds, 0.46% hits; inhibition, % at 18.7 µM; P43351; AID 651710; recombinant RAD52 DNA annealing, FRET fluorescence;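 active = every replicate showing at least 50% inhibition; inconclusive = mean inhibition at least 50% but not in every replicate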
Starred values were filed as active, the others as inactive; i = inactive; ? = inconclusive; · = not tested or not shown; ! = not confirmed by another sample. Most compounds without a hit are left out; they make up all but 2.6% or so of the library.

SMILES	RAD54 inh	GSIS activator	AF4-AF9 inh	rRNA inh HTS	E-selectin induc	RAD52 inh
COc1ccc(COC(=O)C2=C(C)NC(=O)NC2c2ccc(O)c(OC)c2)cc1 (centres undefined)	5.4	1.1	2.5	-21.8*	·	-17.6
N#C/C(=C\c1c(N2CCCCCC2)nc2ccccn2c1=O)C(N)=O	-1.1	40.4*	5.5	-1.2	0.0	-11.7
C=CCOC(=O)c1oc(COC[C@@H](NC(=O)N(C)Cc2ccccc2)c2ccccc2)c(C(=O)OC)c1C(=O)OC	·	·	0.3	·	·	8.0
S=c1nc(-c2cccc(Cl)c2)[nH][nH]1	·	-4.6	-6.7	-3.3	·	-7.6
CCCN1C(=O)c2ccc(C(=O)Nc3cc(C)ccc3O)cc2C1=O	6.0	1.4	3.9	6.5	·	-1.0
COc1ccc(NC(=O)Nc2ccc3c(c2)C(=O)N([C@@H](C)CO)C[C@@H](C)[C@@H](CN(C)Cc2ccccc2)OCCCC[C@H](C)O3)cc1	-1.6	-11.8	3.2	-0.5	0.0	41.3
Cc1cc(C)cc(NC(=O)Cc2ccc(-n3cccc3)cc2)c1	-3.4	53.9*	·	·	·	·
Cc1ccc(-c2ccc3c(c2)O[C@H](CN(C)Cc2ccncc2)[C@@H](C)CN([C@H](C)CO)S3(=O)=O)cc1	-5.5	-6.5	-2.7	-2.3	0.5	4.9
O=C(NNC(=O)C12CC3CC(CC(C3)C1)C2)c1cnccn1	2.8	1.2	·	·	·	·
COc1ccc(NCC(=O)Nc2ccc(Cl)cc2C)c(OC)c1	-4.6	-9.2	14.3	-19.2*	·	-16.3
Cc1ccc(NC(=O)CN2CCN(Cc3ccccc3)CC2)c(Br)c1	-14.7	2.1	7.1	-22.8*	·	-5.5
C[C@@H]1CN(C)C(=O)Cc2cc(N)ccc2O[C@H]1CN(C)S(C)(=O)=O	·	-7.0	·	1.6	·	·
COC(=O)N/N=C/c1cc(Cl)c(OCc2ccc(F)cc2)c(OC)c1	-4.3	37.8	·	·	·	·
CNC[C@H]1Oc2cc(C#CCN(C)C)ccc2S(=O)(=O)N([C@@H](C)CO)C[C@H]1C	-13.0	0.9	10.4	-1.0	-0.2	3.3
Cc1noc(C)c1NC(=O)Nc1ccc2c(c1)CC(=O)N([C@H](C)CO)C[C@@H](C)[C@@H](CN(C)Cc1ccc(Oc3ccccc3)cc1)O2	-4.5	-28.9	·	-1.7	-4.7	·
CN(C)CCNc1ccc2ncn3c4ccc(O)cc4c(=O)c1c23	·	·	33.8*	·	·	i
O=C(Nc1ccccc1N1CCN(C(=O)c2ccccc2)CC1)c1ccc([N+](=O)[O-])o1	-29.6	-0.8	6.6	-25.1*	·	-19.6
CC(C)CC#Cc1cnc2c(c1)C(=O)N([C@@H](C)CO)C[C@@H](C)[C@H](CN(C)S(=O)(=O)c1cn(C)cn1)O2	-15.8	-9.3	-1.0	-0.4	1.5	5.5
COC1=C(Nc2ccccc2)C(=O)c2ccccc2C1=O	·	-3.9	·	·	·	·
CN1c2ccc(-c3ccc(C#N)cc3)cc2[C@@H]2[C@@H](CCN2C(=O)c2cccc(F)c2)[C@H]1CO	3.0	11.0	-2.8	-6.4	-0.2	45.3
COc1ccccc1NC(=O)N[C@H]1CC[C@H](CCNS(=O)(=O)c2ccccc2)O[C@@H]1CO	1.0	-0.9	0.0	-4.1	0.6	3.8
COc1ccc(-c2ccc(C3[C@H]4CNC[C@@H]3N4C(=O)Nc3ccc(C(F)(F)F)cc3)cc2)cc1 (some centres undefined)	·	-16.2	-0.2	-58.6	0.0	65.9*!
COc1ccc(NC(=O)c2ccc(-c3ccc([N+](=O)[O-])cc3)o2)cc1OC	5.2	-9.2	2.3	-42.3*	·	-12.2
CC(C)Nc1nc(NC(C)(C)C)nc(Oc2ccc(=O)n(C)n2)n1	5.1	40.6*	4.3	7.8	·	-8.5
COCC(=O)N[C@H]1CC[C@H](CC(=O)NCc2ccccc2OC)O[C@@H]1CO	2.5	10.6	-12.7	-2.1	0.2	8.1
SMILES	RAD54 inh	GSIS activator	AF4-AF9 inh	rRNA inh HTS	E-selectin induc	RAD52 inh
C[C@H](NC(=O)C[C@H]1CC[C@@H](NC(=O)Cc2ccccn2)[C@H](CO)O1)c1ccccc1	1.0	10.0	0.8	0.3	0.0	-2.6
CCOC(=O)Cc1csc(NC(=S)NC(=O)c2ccc(F)cc2)n1	·	5.7	·	·	·	·
Cc1cc(=O)c2c(N(C)C)cccc2[nH]1	33.9	17.6	31.6*	-1.5	0.5	19.1
C[C@@H]1CCCCO[C@@H](CN(C)C(=O)C2CCCCC2)[C@H](C)CN([C@@H](C)CO)C(=O)c2cc(NC(=O)CCCN(C)C)ccc2O1	·	13.3	·	1.7	0.4	·
O[C@H]1C[C@H](c2ccccc2)N(CC2CCCCC2)C[C@@H]1n1cc(C2CC2)nn1	-3.9	143.0*	3.1	-20.4	·	-14.2
COc1cccc(N2C(=O)C3C(C2=O)C3(c2ccccc2)c2ccccc2)c1 (centres undefined)	-6.7	-36.6	12.7	-33.0*	0.1	1.4
COC(=O)c1ccc2ccccc2n1	0.8	·	·	·	·	·
COc1ccc2cc(-c3[nH]ncc3CN3CCCC3c3nonc3C)ccc2c1 (centres undefined)	-2.7	11.0	7.8	-23.1*	·	-72.5
CCOC(=O)/C=C/C(=O)Nc1ccc(-c2nnc3n2CCCCC3)cc1	2.6	-0.7	0.7	7.1	0.1	-6.4
Cc1noc(C)c1S(=O)(=O)Nc1ccc2c(c1)CC(=O)N([C@@H](C)CO)C[C@@H](C)[C@@H](CN(C)C(=O)Nc1cccc3ccccc13)O2	1.5	-3.2	-0.6	-6.5	-8.0	-6.5
COc1ccc(F)cc1C(=O)C1CCCN(C(=O)c2ccc(C(C)=O)s2)C1 (centres undefined)	-6.9	76.1*	0.3	-8.5	·	-5.8
CCC(=O)N1C[C@@H](C)[C@H](OC)CN(C)C(=O)c2ccc(NC(=O)Nc3ccc(Cl)cc3)cc2OC[C@@H]1C	0.6	-20.3	2.7	-5.6	0.6	-0.3
COc1ccccc1CN1C[C@@H]2N[C@H](C1)C2c1ccc(-c2ccccc2)cc1 (some centres undefined)	·	-3.9	14.6	-59.4	-0.1	27.4
CCOC(=O)CN1C(=O)[C@]2(OCCC=C[C@H]2C)c2ccccc21	·	350.8*	·	34.1	-0.1	-16.9
Cc1onc(-c2ccccc2Cl)c1C(=O)N[C@@H](C)c1ccccc1	-2.5	8.4	-8.3	-20.9*	-0.1	-0.8

Screens from PubChem.
